Assay results: ChEMBL document CHEMBL4834477, “Synthesis and biological evaluation of novel purinyl quinazolinone derivatives as PI3Kδ-specific inhibitors for the treatment of hematologic malignancies” (Bioorg Med Chem, 2021)

Legend:
[1] = molecular target: PI3-kinase p110-alpha/p85-alpha (Homo sapiens, UniProt P42336); experiment: Inhibition of recombinant human full length N-terminal His-tagged p110alpha/p85alpha expressed in baculovirus expression system measured after 60 mins in presence of ATP by ATP-competitive binding assay
Chain of PI3-kinase p110-alpha/p85-alpha (P27986 whole entry): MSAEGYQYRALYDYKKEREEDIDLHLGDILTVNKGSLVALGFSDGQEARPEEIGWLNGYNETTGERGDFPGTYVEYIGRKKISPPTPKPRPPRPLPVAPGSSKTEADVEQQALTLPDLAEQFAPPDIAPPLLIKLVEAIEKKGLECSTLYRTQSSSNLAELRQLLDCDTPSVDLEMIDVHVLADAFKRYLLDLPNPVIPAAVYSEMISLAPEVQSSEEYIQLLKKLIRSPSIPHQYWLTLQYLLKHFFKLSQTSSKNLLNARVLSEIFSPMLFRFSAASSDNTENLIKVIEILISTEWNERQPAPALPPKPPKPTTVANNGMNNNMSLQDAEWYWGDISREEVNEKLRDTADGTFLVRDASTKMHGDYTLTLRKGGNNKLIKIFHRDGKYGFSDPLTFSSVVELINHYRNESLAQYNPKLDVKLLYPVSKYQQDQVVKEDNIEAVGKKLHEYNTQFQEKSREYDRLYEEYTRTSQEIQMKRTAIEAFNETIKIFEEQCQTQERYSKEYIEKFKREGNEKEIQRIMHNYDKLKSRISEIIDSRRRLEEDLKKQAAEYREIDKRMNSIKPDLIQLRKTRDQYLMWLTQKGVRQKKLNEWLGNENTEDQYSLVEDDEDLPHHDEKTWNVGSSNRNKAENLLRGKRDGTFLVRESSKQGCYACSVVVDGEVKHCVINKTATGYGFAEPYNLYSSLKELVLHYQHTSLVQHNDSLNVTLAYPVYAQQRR
Chain of PI3-kinase p110-alpha/p85-alpha (P42336 whole entry): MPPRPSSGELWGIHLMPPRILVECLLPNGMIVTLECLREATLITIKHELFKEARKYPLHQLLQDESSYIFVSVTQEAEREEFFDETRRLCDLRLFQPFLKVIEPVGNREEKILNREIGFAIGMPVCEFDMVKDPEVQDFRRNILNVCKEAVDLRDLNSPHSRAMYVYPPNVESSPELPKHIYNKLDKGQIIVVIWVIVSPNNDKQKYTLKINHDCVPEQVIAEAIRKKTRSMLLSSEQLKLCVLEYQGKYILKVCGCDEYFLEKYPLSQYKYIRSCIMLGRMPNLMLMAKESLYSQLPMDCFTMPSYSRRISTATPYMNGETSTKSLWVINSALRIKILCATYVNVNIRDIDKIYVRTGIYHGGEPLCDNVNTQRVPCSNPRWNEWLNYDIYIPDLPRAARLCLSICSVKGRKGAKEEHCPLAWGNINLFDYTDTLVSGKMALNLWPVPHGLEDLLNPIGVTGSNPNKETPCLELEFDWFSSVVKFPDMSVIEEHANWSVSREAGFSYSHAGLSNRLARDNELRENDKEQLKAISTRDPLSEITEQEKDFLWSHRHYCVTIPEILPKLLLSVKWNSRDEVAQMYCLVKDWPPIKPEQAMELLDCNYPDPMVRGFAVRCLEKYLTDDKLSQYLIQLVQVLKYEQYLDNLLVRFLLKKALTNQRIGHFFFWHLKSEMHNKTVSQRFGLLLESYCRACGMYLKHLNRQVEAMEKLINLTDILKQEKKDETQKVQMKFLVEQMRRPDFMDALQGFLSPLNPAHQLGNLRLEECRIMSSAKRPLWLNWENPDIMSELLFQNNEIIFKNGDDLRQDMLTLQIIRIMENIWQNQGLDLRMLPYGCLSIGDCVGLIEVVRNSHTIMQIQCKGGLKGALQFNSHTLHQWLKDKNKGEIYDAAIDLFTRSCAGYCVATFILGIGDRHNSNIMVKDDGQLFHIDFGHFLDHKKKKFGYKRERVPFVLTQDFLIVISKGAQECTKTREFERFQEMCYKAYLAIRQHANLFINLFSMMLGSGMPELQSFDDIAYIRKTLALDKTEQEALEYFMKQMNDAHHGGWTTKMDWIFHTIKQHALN
Summary of the method: (§1)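 SelectScreen ATP-competitive assay using 10-point titration with 1 μM top final compound concentration. Kinase, substrate and ATP mixed in 30 mM HEPES buffer and reacted 60 min. IC50 taken as the mean of three independent experiments.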

[2] = molecular target: Phosphatidylinositol 4,5-bisphosphate 3-kinase catalytic subunit beta isoform (Homo sapiens, UniProt P42338); experiment: Inhibition of recombinant human full length His-tagged p110beta expressed in baculovirus expression system measured after 60 mins in presence of ATP by ATP-competitive binding assay; summary of the method: as §1
Chain of Phosphatidylinositol 4,5-bisphosphate 3-kinase catalytic subunit beta isoform (P42338 whole entry, canonical isoform): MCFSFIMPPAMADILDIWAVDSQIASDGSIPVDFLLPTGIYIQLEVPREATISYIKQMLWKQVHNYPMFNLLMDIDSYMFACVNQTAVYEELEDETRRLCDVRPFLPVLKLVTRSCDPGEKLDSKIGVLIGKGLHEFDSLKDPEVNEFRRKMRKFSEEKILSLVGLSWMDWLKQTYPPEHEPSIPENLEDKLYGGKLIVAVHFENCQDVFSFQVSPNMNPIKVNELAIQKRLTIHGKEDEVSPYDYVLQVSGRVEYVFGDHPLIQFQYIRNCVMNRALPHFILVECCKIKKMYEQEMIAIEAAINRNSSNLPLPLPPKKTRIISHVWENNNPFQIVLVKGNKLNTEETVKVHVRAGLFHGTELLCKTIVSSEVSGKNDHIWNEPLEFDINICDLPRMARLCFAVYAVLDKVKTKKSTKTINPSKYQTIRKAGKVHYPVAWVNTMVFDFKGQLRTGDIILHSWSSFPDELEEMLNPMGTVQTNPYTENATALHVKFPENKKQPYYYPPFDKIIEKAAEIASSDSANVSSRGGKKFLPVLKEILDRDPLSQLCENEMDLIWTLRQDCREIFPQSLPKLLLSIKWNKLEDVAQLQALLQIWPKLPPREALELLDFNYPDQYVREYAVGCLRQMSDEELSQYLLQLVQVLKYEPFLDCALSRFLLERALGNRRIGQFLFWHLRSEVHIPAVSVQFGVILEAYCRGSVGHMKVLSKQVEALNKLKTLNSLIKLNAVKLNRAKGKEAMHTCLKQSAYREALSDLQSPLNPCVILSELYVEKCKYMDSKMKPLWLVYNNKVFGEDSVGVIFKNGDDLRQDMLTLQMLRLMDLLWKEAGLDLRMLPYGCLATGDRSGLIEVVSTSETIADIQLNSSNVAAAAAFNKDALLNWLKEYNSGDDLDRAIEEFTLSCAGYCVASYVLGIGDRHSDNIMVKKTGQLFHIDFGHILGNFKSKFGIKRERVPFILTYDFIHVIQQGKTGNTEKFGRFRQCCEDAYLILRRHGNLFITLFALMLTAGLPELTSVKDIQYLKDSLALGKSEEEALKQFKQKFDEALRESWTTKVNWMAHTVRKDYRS

[3] = AUC (last) in Sprague-Dawley rat at 1 mg/kg, po measured for 24 hrs by LC-MS/MS analysis; format: ADME, organism-based; set-up: route oral, dose 1 mg/kg, time 24 hrs; details: in vivo
Summary of the method: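 Sprague-Dawley rats dosed orally at 1 or 3 mg/kg, three animals per group. Blood sampled at 0.25, 0.5, 1, 2, 4, 8 and 24 h post-dose. Plasma separated by centrifugation, extracted and quantified by LC-MS/MS. PK parameters (Cmax, AUClast, Tmax, t1/2) derived by non-compartmental software.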

[4] = molecular target: PI3-kinase p110-delta/p85-alpha (Homo sapiens, UniProt O00329); experiment: Inhibition of recombinant human full length His-tagged p110delta/p85alpha expressed in baculovirus expression system measured after 60 mins in presence of ATP by ATP-competitive binding assay; summary of the method: as §1
Chain of PI3-kinase p110-delta/p85-alpha (P27986 whole entry): as the sequence (P27986 whole entry) above
Chain of PI3-kinase p110-delta/p85-alpha (O00329 whole entry): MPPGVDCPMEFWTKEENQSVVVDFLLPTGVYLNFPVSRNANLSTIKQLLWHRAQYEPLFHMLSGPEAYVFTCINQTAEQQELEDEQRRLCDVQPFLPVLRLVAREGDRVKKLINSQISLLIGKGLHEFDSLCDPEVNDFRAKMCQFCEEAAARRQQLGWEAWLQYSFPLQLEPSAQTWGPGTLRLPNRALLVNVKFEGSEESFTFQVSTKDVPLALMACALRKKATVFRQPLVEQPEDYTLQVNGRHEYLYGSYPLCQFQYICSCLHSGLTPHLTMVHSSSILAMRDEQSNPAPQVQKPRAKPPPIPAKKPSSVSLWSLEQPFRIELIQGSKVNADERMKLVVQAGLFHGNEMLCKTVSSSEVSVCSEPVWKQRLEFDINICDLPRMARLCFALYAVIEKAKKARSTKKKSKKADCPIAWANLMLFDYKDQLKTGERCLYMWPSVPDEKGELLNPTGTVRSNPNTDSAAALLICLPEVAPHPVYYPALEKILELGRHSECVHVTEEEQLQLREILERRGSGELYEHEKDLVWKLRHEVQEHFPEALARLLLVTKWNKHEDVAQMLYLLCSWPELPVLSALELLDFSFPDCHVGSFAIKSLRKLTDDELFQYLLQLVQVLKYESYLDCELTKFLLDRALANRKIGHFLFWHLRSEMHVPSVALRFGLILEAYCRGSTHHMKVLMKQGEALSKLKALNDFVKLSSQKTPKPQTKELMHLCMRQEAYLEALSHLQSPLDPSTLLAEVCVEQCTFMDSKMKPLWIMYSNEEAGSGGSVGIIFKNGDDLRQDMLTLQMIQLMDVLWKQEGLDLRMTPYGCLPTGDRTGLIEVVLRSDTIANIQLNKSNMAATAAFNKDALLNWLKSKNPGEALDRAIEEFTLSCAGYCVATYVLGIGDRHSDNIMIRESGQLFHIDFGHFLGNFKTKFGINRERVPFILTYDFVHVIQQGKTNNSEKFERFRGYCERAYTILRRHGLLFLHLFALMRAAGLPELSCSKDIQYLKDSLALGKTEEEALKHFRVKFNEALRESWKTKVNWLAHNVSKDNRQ

[5] = tested on: SU-DHL-5; experiment: Antiproliferative activity against human SU-DHL-5 cells assessed as reduction in cell viability at 10 uM by CellTiter-Glo luminescent cell viability assay relative to idelalisib; format: functional
Summary of the method: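 Cells were seeded at 5x10^4 per well and exposed to the compound at a single concentration: 10 μM for SUDHL-5 and 20 μM for MOLT-4. CellTiter-Glo reagent was added 1:1, mixed for 2 min to lyse the cells, and held 10 min at room temperature before reading luminescence. Readings were background-subtracted and normalized to control wells.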

Compound | IC50 [1] | IC50 [2] | AUC(0-t) at 24 h [3] | IC50 [4] | fold change (FC) [5]
O=c1c2c(F)cccc2nc([C@@H](Nc2ncnc3nc[nH]c23)C2CC2)n1-c1ccccc1 | 222 nM | 199 nM | 81 ng·h/mL | 0.39 nM | –
Cc1cccc2nc([C@@H](Nc3ncnc4nc[nH]c34)C3CC3)n(-c3ccccc3)c(=O)c12 | – | – | – | – | 5
